Values after ≈ are worked out from the molar mass of the structure shown.
Legend:
Staphylococcus aureus = test: Antimicrobial activity against Staphylococcus aureus(ATCC 6538) was determined; type: functional
Summary of the method: (§1)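 MIC determined by serial dilution in liquid medium; values expressed as micromoles/milliliter.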

Streptococcus pyogenes = test: Antimicrobial activity against Streptococcus pyogenes A(IVM P 134) was determined; type: functional; summary of the method: as §1
[1] = Partition coefficient (logP); type: physicochemical; conditions: octanol/water
Summary of the method: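 Octanol/water partition coefficient: some values measured experimentally by a standard literature procedure, with P = C_oct/C_H2O(1−α) correcting for ionization (α); the remaining values calculated by the method of Leo et al.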

Microsporum canis = test: Antimicrobial activity against Microsporum canis(ATCC 11621) was determined; type: functional; summary of the method: as §1

O=C(O)/C=C/C(=O)c1ccc(-c2ccccc2)cc1
MIC (Staphylococcus aureus): 80 µM (≈ 20.2 µg/mL)
MIC (Streptococcus pyogenes): 6 µM (≈ 1.51 µg/mL)
logP [1]: 3.9

COC(=O)/C=C\C(=O)c1ccccc1
MIC (Staphylococcus aureus): 40 µM (≈ 7.61 µg/mL)
MIC (Microsporum canis): < 2 µM
MIC (Streptococcus pyogenes): 3 µM (≈ 0.571 µg/mL)
logP [1]: 1.49

O=C(O)/C=C/C(=O)c1cccnc1
MIC (Staphylococcus aureus): 1000 µM (≈ 177 µg/mL)
MIC (Streptococcus pyogenes): 50 µM (≈ 8.86 µg/mL)
logP [1]: 0.26

Cc1ccc(C(=O)/C=C/C(=O)O)cc1
MIC (Staphylococcus aureus): 1000 µM (≈ 190 µg/mL)
MIC (Microsporum canis): 1000 µM (≈ 190 µg/mL)
MIC (Streptococcus pyogenes): 13 µM (≈ 2.47 µg/mL)
logP [1]: 2.44

C/C(=C\C(=O)O)C(=O)c1ccccc1
MIC (Staphylococcus aureus): 18000 µM (≈ 3420 µg/mL)
MIC (Streptococcus pyogenes): 2000 µM (≈ 380 µg/mL)
logP [1]: 2.44

C/C(=C/C(=O)c1ccc(C)cc1)C(=O)O
MIC (Staphylococcus aureus): 15000 µM (≈ 3060 µg/mL)
MIC (Microsporum canis): 3200 µM (≈ 654 µg/mL)
MIC (Streptococcus pyogenes): 2000 µM (≈ 408 µg/mL)
logP [1]: 2.19

C/C(=C/C(=O)O)C(=O)c1ccccc1
MIC (Staphylococcus aureus): > 16000 µM
MIC (Microsporum canis): 16000 µM (≈ 3040 µg/mL)
MIC (Streptococcus pyogenes): 2200 µM (≈ 418 µg/mL)
logP [1]: 1.69

CCCCCCCC(=O)/C(C)=C(/C)C(=O)O
MIC (Streptococcus pyogenes): 320 µM (≈ 72.4 µg/mL)
logP [1]: 2.4

CCCCCCCCCCCC(=O)/C(C)=C(/C)C(=O)O
MIC (Streptococcus pyogenes): 10 µM (≈ 2.82 µg/mL)
logP [1]: 4.4

CCCCC(=O)/C(C)=C(/C)C(=O)O
MIC (Streptococcus pyogenes): 3800 µM (≈ 700 µg/mL)
logP [1]: 0.9

COC(=O)/C=C/C(=O)c1ccc(C)cc1
MIC (Staphylococcus aureus): 50 µM (≈ 10.2 µg/mL)
MIC (Microsporum canis): 50 µM (≈ 10.2 µg/mL)
MIC (Streptococcus pyogenes): 24 µM (≈ 4.9 µg/mL)
logP [1]: 2.74

COC(=O)/C=C/C(=O)c1ccccc1
MIC (Staphylococcus aureus): 40 µM (≈ 7.61 µg/mL)
MIC (Microsporum canis): 2.6 µM (≈ 0.495 µg/mL)
MIC (Streptococcus pyogenes): 10 µM (≈ 1.9 µg/mL)
logP [1]: 2.24

COC(=O)/C=C/C(=O)c1cccnc1
MIC (Staphylococcus aureus): 160 µM (≈ 30.6 µg/mL)
MIC (Microsporum canis): 5 µM (≈ 0.956 µg/mL)
MIC (Streptococcus pyogenes): 42 µM (≈ 8.03 µg/mL)
logP [1]: 0.56

C/C(=C/C(=O)O)C(=O)c1ccc(C)cc1
MIC (Staphylococcus aureus): > 15000 µM
MIC (Microsporum canis): 3200 µM (≈ 654 µg/mL)
MIC (Streptococcus pyogenes): 2000 µM (≈ 408 µg/mL)
logP [1]: 2.19

O=C(O)/C=C/C(=O)c1ccccc1
MIC (Staphylococcus aureus): 1260 µM (≈ 222 µg/mL)
MIC (Microsporum canis): 1000 µM (≈ 176 µg/mL)
MIC (Streptococcus pyogenes): 30 µM (≈ 5.29 µg/mL)
logP [1]: 1.94

C/C(=C\C(=O)O)C(=O)c1ccc(C)cc1
MIC (Staphylococcus aureus): 15000 µM (≈ 3060 µg/mL)
MIC (Microsporum canis): 3200 µM (≈ 654 µg/mL)
logP [1]: 2.94

C/C(=C\C(=O)c1ccc(C)cc1)C(=O)O
MIC (Staphylococcus aureus): 16000 µM (≈ 3270 µg/mL)
MIC (Microsporum canis): 1200 µM (≈ 245 µg/mL)
MIC (Streptococcus pyogenes): 2000 µM (≈ 408 µg/mL)
logP [1]: 2.94

Source: ChEMBL document CHEMBL1123841, “3-Carbonylacrylic derivatives as potential antimicrobial agents. Correlations between activity and reactivity toward cysteine” (J Med Chem, 1987)
